The source made the active and inactive calls. The rule behind the calls is not given here.
What was measured:
[1] = tested on: Fusarium solani; experiment: Antifungal activity against inoculum range 6.5 x 10^5 to 6.8 x 10^5 conidia/animal Fusarium solani infected in ICR mouse assessed as bacterial count in kidney tissue at 6.25 mg/kg, po BID treated after 12 hrs of inoculation; type: functional
How it was run: (§1)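 Outbred ICR mice were made neutropenic with 5-fluorouracil 150 mg/kg i.v. 1 day before i.v. infection with F. solani isolate 95-2478 conidia (0.2 ml). Posaconazole oral suspension was given by gavage BID from 12 h after inoculation until day 9. Kidneys from moribund animals were homogenized and plated on potato dextrose agar, and CFU/g was counted after 48 h. Group medians were compared with untreated controls by Mann-Whitney.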

[2] = tested on: Fusarium solani; experiment: Antifungal activity against inoculum range 6.5 x 10^5 to 6.8 x 10^5 conidia/animal Fusarium solani infected in ICR mouse assessed as bacterial count in kidney tissue at 12.5 mg/kg, po BID treated after 12 hrs of inoculation; type: functional; how it was run: as §1
[3] = tested on: Fusarium solani; experiment: Antifungal activity against inoculum range 6.5 x 10^5 to 6.8 x 10^5 conidia/animal Fusarium solani infected in ICR mouse assessed as bacterial count in kidney tissue at 25 mg/kg, po BID treated after 12 hrs of inoculation; type: functional; how it was run: as §1
[4] = tested on: Fusarium solani; experiment: Antifungal activity against inoculum range 6.5 x 10^5 to 6.8 x 10^5 conidia/animal Fusarium solani infected in ICR mouse assessed as bacterial count in kidney tissue at 50 mg/kg, po BID treated after 12 hrs of inoculation; type: functional; how it was run: as §1
[5] = tested on: Fusarium solani; experiment: Antifungal activity against inoculum range 7.7 x 10^4 to 7.8 x 10^4 conidia/animal Fusarium solani infected in ICR mouse assessed as bacterial count in kidney tissue at 6.25 mg/kg, po BID treated after 12 hrs of inoculation; type: functional; how it was run: as §1
[6] = tested on: Fusarium solani; experiment: Antifungal activity against inoculum range 7.7 x 10^4 to 7.8 x 10^4 conidia/animal Fusarium solani infected in ICR mouse assessed as bacterial count in kidney tissue at 12.5 mg/kg, po BID treated after 12 hrs of inoculation; type: functional; how it was run: as §1
[7] = tested on: Fusarium solani; experiment: Antifungal activity against inoculum range 7.7 x 10^4 to 7.8 x 10^4 conidia/animal Fusarium solani infected in ICR mouse assessed as bacterial count in kidney tissue at 25 mg/kg, po BID treated after 12 hrs of inoculation; type: functional; how it was run: as §1
[8] = tested on: Fusarium solani; experiment: Antifungal activity against inoculum range 7.7 x 10^4 to 7.8 x 10^4 conidia/animal Fusarium solani infected in ICR mouse assessed as bacterial count in kidney tissue at 50 mg/kg, po BID treated after 12 hrs of inoculation; type: functional; how it was run: as §1
[9] = tested on: Fusarium solani; experiment: Antifungal activity against mid- inoculum 6.5 x 10^5 conidia/ml Fusarium solani infected in ICR mouse assessed as rate of survival at 6.25 mg/kg, po BID treated 2 days prior of infection; type: functional, organism-based; design: dose 6.25 mg/kg
How it was run: (§2)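 Dosing began 2 days before i.v. F. solani 95-2478 challenge in ICR mice made neutropenic with 5-fluorouracil (150 mg/kg i.v., day −1). Posaconazole oral suspension was gavaged BID through day 9, with observation off drug until day 15, n ≥10 per regimen. Moribund animals were euthanized and scored dead the next day. Kaplan-Meier median survival was compared with untreated controls.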

[10] = tested on: Fusarium solani; experiment: Antifungal activity against mid- inoculum 6.5 x 10^5 conidia/ml Fusarium solani infected in ICR mouse assessed as rate of survival at 12.5 mg/kg, po BID treated 2 days prior of infection; type: functional, organism-based; design: dose 12.5 mg/kg; how it was run: as §2
[11] = tested on: Fusarium solani; experiment: Antifungal activity against mid- inoculum 6.5 x 10^5 conidia/ml Fusarium solani infected in ICR mouse assessed as rate of survival at 25 mg/kg, po BID treated 2 days prior of infection; type: functional, organism-based; design: dose 25 mg/kg; how it was run: as §2
[12] = tested on: Fusarium solani; experiment: Antifungal activity against mid- inoculum 6.5 x 10^5 conidia/ml Fusarium solani infected in ICR mouse assessed as rate of survival at 50 mg/kg, po BID treated 2 days prior of infection; type: functional, organism-based; design: dose 50 mg/kg; how it was run: as §2
[13] = tested on: Fusarium solani; experiment: Antifungal activity against low - inoculum 7.5 x 10^4 conidia/ml Fusarium solani infected in ICR mouse assessed as rate of survival at 6.25 mg/kg, po BID treated 2 days prior of infection; type: functional, organism-based; design: dose 6.25 mg/kg; how it was run: as §2
[14] = tested on: Fusarium solani; experiment: Antifungal activity against low - inoculum 7.5 x 10^4 conidia/ml Fusarium solani infected in ICR mouse assessed as rate of survival at 12.5 mg/kg, po BID treated 2 days prior of infection; type: functional, organism-based; design: dose 12.5 mg/kg; how it was run: as §2
[15] = tested on: Fusarium solani; experiment: Antifungal activity against low - inoculum 7.5 x 10^4 conidia/ml Fusarium solani infected in ICR mouse assessed as rate of survival at 25 mg/kg, po BID treated 2 days prior of infection; type: functional, organism-based; design: dose 25 mg/kg; how it was run: as §2
[16] = tested on: Fusarium solani; experiment: Antifungal activity against low - inoculum 7.5 x 10^4 conidia/ml Fusarium solani infected in ICR mouse assessed as rate of survival at 50 mg/kg, po BID treated 2 days prior of infection; type: functional, organism-based; design: dose 50 mg/kg; how it was run: as §2
[17] = tested on: Fusarium solani; experiment: Antifungal activity against mid- inoculum 6.5 x 10^5 conidia/ml Fusarium solani infected in ICR mouse assessed as bacterial count in kidney tissue at 6.25 mg/kg, po BID treated 2 days prior of infection; type: functional
How it was run: (§3)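 Prophylaxis model: posaconazole oral suspension was given by gavage BID starting 2 days before i.v. conidial challenge and continued to day 9. ICR mice were made neutropenic with 5-fluorouracil 150 mg/kg i.v. 1 day pre-inoculation, with n ≥10 per regimen. Kidneys were homogenized and plated on potato dextrose agar, and CFU/g was read after 48 h. Results were compared with untreated controls by Mann-Whitney.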

[18] = tested on: Fusarium solani; experiment: Antifungal activity against mid- inoculum 6.5 x 10^5 conidia/ml Fusarium solani infected in ICR mouse assessed as bacterial count in kidney tissue at 12.5 mg/kg, po BID treated 2 days prior of infection; type: functional; how it was run: as §3
[19] = tested on: Fusarium solani; experiment: Antifungal activity against mid- inoculum 6.5 x 10^5 conidia/ml Fusarium solani infected in ICR mouse assessed as bacterial count in kidney tissue at 25 mg/kg, po BID treated 2 days prior of infection; type: functional; how it was run: as §3
[20] = tested on: Fusarium solani; experiment: Antifungal activity against mid- inoculum 6.5 x 10^5 conidia/ml Fusarium solani infected in ICR mouse assessed as bacterial count in kidney tissue at 50 mg/kg, po BID treated 2 days prior of infection; type: functional; how it was run: as §3
[21] = tested on: Fusarium solani; experiment: Antifungal activity against low - inoculum 7.5 x 10^4 conidia/ml Fusarium solani infected in ICR mouse assessed as bacterial count in kidney tissue at 6.25 mg/kg, po BID treated 2 days prior of infection; type: functional; how it was run: as §3
[22] = tested on: Fusarium solani; experiment: Antifungal activity against low - inoculum 7.5 x 10^4 conidia/ml Fusarium solani infected in ICR mouse assessed as bacterial count in kidney tissue at 12.5 mg/kg, po BID treated 2 days prior of infection; type: functional; how it was run: as §3
[23] = tested on: Fusarium solani; experiment: Antifungal activity against low - inoculum 7.5 x 10^4 conidia/ml Fusarium solani infected in ICR mouse assessed as bacterial count in kidney tissue at 25 mg/kg, po BID treated 2 days prior of infection; type: functional; how it was run: as §3
[24] = tested on: Fusarium solani; experiment: Antifungal activity against low - inoculum 7.5 x 10^4 conidia/ml Fusarium solani infected in ICR mouse assessed as bacterial count in kidney tissue at 50 mg/kg, po BID treated 2 days prior of infection; type: functional; how it was run: as §3
[25] = tested on: Fusarium oxysporum; experiment: Antifungal activity against Fusarium oxysporum isolate infected in ICR mouse; type: functional

`CC[C@@H]([C@H](C)O)n1ncn(-c2ccc(N3CCN(c4ccc(OC[C@@H]5CO[C@@](Cn6cncn6)(c6ccc(F)cc6F)C5)cc4)CC3)cc2)c1=O` [POSACONAZOLE] was tested, and the log10CFU/g [1] was 6, the log10CFU/g [2] was 5.8 and the log10CFU/g [3] was 5.6. The log10CFU/g [4] was 5.4, the log10CFU/g [5] was 5 and the log10CFU/g [6] was 5.1. For the same compound, the log10CFU/g [7] was 5, the log10CFU/g [8] was 4.6 and the Activity [9] was “Active”. For the same compound, the Activity [10] was “Active”, the Activity [11] was “Active” and the Activity [12] was “Active”. For the same compound, the Activity [13] was “Active”, the Activity [14] was “Active” and the Activity [15] was “Active”. For the same compound, the Activity [16] was “Active”, the log10CFU/g [17] was 5.6 and the log10CFU/g [18] was 5.5. It also gave a log10CFU/g [19] of 5.5, a log10CFU/g [20] of 4.7 and a log10CFU/g [21] of 2.8. It also gave a log10CFU/g [22] of 4.4, a log10CFU/g [23] of 4.5 and a log10CFU/g [24] of 2.9. For the same compound, the MIC [25] was > 16 µg/mL.
